The source of these data is article PMC2998183 (Journal of nuclear medicine : official publication, Society …, 2010).

In data set [1] the test system is B16/F1 melanoma cells. The data set can be described thus: Cellular efflux in B16/F1 melanoma cells. The note with it: 2 h after incubating cells in culture medium. The class given is cell-based. The essentials: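 B16/F1 cells were loaded with ¹¹¹In-labelled test compound for 2 h at 25°C, then given 2 ice-cold PBS rinses to remove non-specifically bound activity. Radioactivity released into the culture medium was monitored. At 20, 40, 60, 90 and 120 min, cell-surface and intracellular radioactivity were collected separately and gamma-counted.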

Data set [2] concerns B16/F1 melanoma cells. The data set can be described thus: Cellular internalization in B16/F1 melanoma cells. The class given is cell-based. The note with it: 25°C. The essentials:
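B16/F1 cells, washed twice in binding medium (DMEM, 25 mM HEPES pH 7.4, 0.2% BSA, 0.3 mM 1,10-phenanthroline), incubated at 25°C for 20, 40, 60, 90 and 120 min (n=3) with ~200,000 cpm HPLC-purified ¹¹¹In-labelled test compound. Cells rinsed in ice-cold 0.2% BSA/0.01 M PBS pH 7.4. Membrane-bound activity stripped with 40 mM sodium acetate pH 4.5, 0.9% NaCl, 0.2% BSA. Internalized activity recovered by 1 N NaOH lysis (5 min). Both fractions gamma-counted.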

Data set [3] can be described thus: Urinary metabolites by RP-HPLC. Format: in vivo, mouse. Particulars: urine, 2 h post-injection. The procedure, abridged:
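A C57 mouse bearing a B16/F1 flank tumour (1×10⁶ cells s.c., 10 days) received 37 MBq (1 mCi) ¹¹¹In-labelled test compound via the tail vein. It was euthanized at 2 h and urine collected. Urine was centrifuged at 16,000g for 5 min, and aliquots were analysed by RP-HPLC using a 20-min 18–28% acetonitrile/20 mM HCl gradient.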

Data set [4] in a line: In vitro serum stability in mouse serum monitored by RP-HPLC. The class given is in vitro ADME. The note with it: 37 °C, 24 h. The procedure, abridged:
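Test compound was labelled with ¹¹¹In in 0.5 M NH₄OAc pH 4.5 at 75°C for 45 min, and unbound ¹¹¹In was scavenged with EDTA. It was purified by C-18 RP-HPLC (20-min 18–28% acetonitrile gradient in 20 mM HCl). The purified label was incubated in mouse serum at 37°C for 24 h, with degradation monitored by RP-HPLC.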

For data set [5], the system named is B16/F1 melanoma-bearing C57 mice. The data set is described as follows: Biodistribution in B16/F1 melanoma-bearing C57 mice. The class given is in vivo, mouse.
Test in data set [6]: as above
Format: in vivo, mouse. Particulars: female, C57, mouse, urine, iv, 0.037 MBq, total radioactivity, percent injected dose, 0.5 h post-injection.

The subject of the next data set is MC1 receptor. Particulars: cited from earlier work.
In data set [7] the target is melanocortin-1 (MC1) receptor (Mus musculus, UniProt Q01727). The note with it: read-out: MC1 receptor binding affinity; B16/F1 cells; ref [17], [21]; cited from earlier work.
The test system of data set [8] is B16/F1 melanoma-bearing C57 mice. Particulars: mouse, in vivo, 4 h; cited from earlier work.

Positions of bridges follow the written chain, without caps; N, C: chain ends. Non-standard residues stand in square brackets, D forms with d. No end group written: not given here. *: point of attachment. DOTA = O=C(O)CN1CCN(CC(=O)O)CCN(CC(=O)*)CCN(CC(=O)O)CC1; Nle = CCCC[C@H](N)C(=O)O

Sequence of melanocortin-1 (MC1) receptor (Q01727 whole entry): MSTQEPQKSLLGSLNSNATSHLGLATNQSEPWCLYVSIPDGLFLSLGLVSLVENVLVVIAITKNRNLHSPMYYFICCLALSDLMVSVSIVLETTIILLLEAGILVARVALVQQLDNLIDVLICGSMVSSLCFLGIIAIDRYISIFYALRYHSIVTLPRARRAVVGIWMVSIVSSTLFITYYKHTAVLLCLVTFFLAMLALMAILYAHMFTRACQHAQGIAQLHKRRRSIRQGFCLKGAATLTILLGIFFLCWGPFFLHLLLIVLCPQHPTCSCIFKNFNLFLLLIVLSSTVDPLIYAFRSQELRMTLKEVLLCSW

As for `CCCC[C@H](NC(=O)CN1CCN(CC(=O)O)CCN(CC(=O)O)CCN(CC(=O)O)CC1)C(=O)N[C@H]1CC(=O)NCCCC[C@@H](C(N)=O)NC(=O)[C@H](Cc2c[nH]c3ccccc23)NC(=O)[C@H](CCCNC(=N)N)NC(=O)[C@@H](Cc2ccccc2)NC(=O)[C@H](Cc2c[nH]cn2)NC1=O` [^111In-DOTA-Nle-CycMSHhex, metal not drawn], the “Internalized activity remained inside the cells” value in the data set with B16/F1 melanoma cells [1] worked out at 89.5±1.9%. Also, in the data set on B16/F1 melanoma cells [2] (20 min post incubation), the “Cellular uptake activity internalized” value came to 72.9±3.5%. Further, the “Cellular uptake activity internalized” value with B16/F1 melanoma cells [2] (120 min post incubation) turned out to be 88.3±0.7%. Besides, the “Urinary metabolite analysis by RP-HPLC” value in [3] is reported as “remained intact”. In addition, the “Stability in mouse serum” value in [4] is listed as “stable”. In addition, in data set [5] (10 μg non-radiolabeled NDP-MSH co-injection, 2 h), the “Tumor uptake with NDP-MSH co-injection as percent of tumor uptake without” value came out at 4.2%. Further, in data set [5] (2 h post-injection), the “Reduction of kidney uptake value by L-lysine co-injection” value worked out at 30%; the “Renal uptake value as percent of that of ^111In-DOTA-GlyGlu-CycMSH” value came to 72.8%; the “Tumor uptake value, times that of ^111In-DOTA-GlyGlu-CycMSH” value is listed as 1.86 times; the “Tumor uptake value, times that of ^111In-DOTA-Re(Arg^11)CCMSH” value was determined as 1.12 times. For the same compound, in [5] (4 h post-injection), the “Renal uptake value as percent of that of ^111In-DOTA-GlyGlu-CycMSH” value came out at 82.4% and the “Tumor uptake value, times that of ^111In-DOTA-Re(Arg^11)CCMSH” value came out at 0.98 times. In data set [5] (24 h post-injection), the “Tumor uptake value, times that of ^111In-DOTA-Re(Arg^11)CCMSH” value is listed as 1.29 times. For the same compound, in [5] (24 h vs 2 h post-injection), the “Percent of tumor activity at 2 h post-injection remaining in tumors at 24 h” value came to 54.3%. Besides, the dose excreted at 0.5 h in data set [6] was 57 ± 3.91%.
Turning to “Ac-Nle-c[Asp-His-DPhe-Arg-Trp-Lys(CONH2)] [MT-II]”, in the data set with MC1 receptor (ref [27], [28]), the “MC1 receptor binding affinity compared with native α-MSH peptide” value is recorded as “higher MC1 receptor binding affinity” and the “MC1 receptor dissociation rate compared with native α-MSH peptide” value was “slower MC1 receptor dissociation rate”.
“DOTA-Gly-Glu-c[Lys-Nle-Glu-His-DPhe-Arg-Trp-Gly-Arg-Pro-Val-Asp] ({DOTA}-GEK[Nle]EH[dF]RWGRPVD; lactam 3-14; not fully specified) [DOTA-GlyGlu-CycMSH]”: the IC50 in data set [7] is 0.9 nM.
For “[Ac-Nle^4,Asp^5,D-Phe^7,Lys^11(pz-^99mTc(CO)3)]α-MSH4–11”, the Melanoma uptake in data set [8] is recorded as 4.24 ± 0.94 %ID/g.
As to [Nle^4, D-Phe^7]- α-MSH [NDP-MSH], in the data set with MC1 receptor (stated without reference), the “Affinity for the MC1 receptor present on the melanoma cells” value was “picomolar”.
As for “^99mTc(CO)3-pz-βAla-Nle-cyclo[Asp-His-D-Phe-Arg-Trp-Lys]-NH2”, in data set [8], the Kidneys uptake was 32.12 ± 1.57 %ID/g, the Liver uptake is recorded as 22.86 ± 1.17 %ID/g and the Melanoma uptake is reported as 11.31 ± 1.81 %ID/g.
